Converted amounts (≈) assume the structure as drawn. The source made the active and inactive calls. The calls are words filed in the database; no cut-off is given here.
Experiments:
Enterococcus faecalis [1] = experiment: Antibacterial activity against Enterococcus faecalis ATCC 29212 measured after overnight incubation; format: functional
Procedure, shortened: (§1)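 Liquid growth inhibition in 96-well microplates. Each strain was precultured overnight in Luria Bertoni at 37 °C with stirring, then diluted to 0.03 OD at 620 nm. 200 μL of this suspension was added to wells holding 2-fold serial dilutions of peptide. Plates were incubated overnight at 34 °C with shaking at 450 rpm and read at 620 nm. MIC, run in triplicate, is the lowest concentration giving complete growth inhibition.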

Staphylococcus aureus = experiment: Antibacterial activity against Staphylococcus aureus ATCC 6538 measured after overnight incubation; format: functional; procedure, shortened: as §1
Bacillus cereus [2] = experiment: Antibacterial activity against Bacillus cereus ATCC 14579 measured after overnight incubation; format: functional, organism-based
Procedure, shortened: (§2)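 Broth microdilution (liquid growth inhibition) in 96-well plates. Overnight Luria Bertoni preculture from one colony at 37 °C with stirring, adjusted to OD620 0.03; 200 μL suspension added to 2-fold serial dilutions of peptide. Plates incubated overnight at 34 °C with shaking (450 rpm), read at OD620. MIC = lowest concentration giving complete growth inhibition; triplicate; gentamicin positive control.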

Pseudomonas aeruginosa [3] = experiment: Antibacterial activity against Pseudomonas aeruginosa ATCC 13388 measured after overnight incubation; format: functional, organism-based; procedure, shortened: as §2
Klebsiella pneumoniae [4] = experiment: Antibacterial activity against Klebsiella pneumoniae ATCC 11296 measured after overnight incubation; format: functional, Klebsiella pneumoniae subsp. ozaenae; procedure, shortened: as §1
Escherichia coli [5] = experiment: Antibacterial activity against Escherichia coli ATCC 8739 measured after overnight incubation; format: functional; procedure, shortened: as §1
Pseudomonas aeruginosa [6] = experiment: Antibacterial activity against Pseudomonas aeruginosa ATCC 13388 up to 140 uM measured after overnight incubation; format: functional, organism-based; procedure, shortened: as §1
Klebsiella pneumoniae [7] = experiment: Antibacterial activity against Klebsiella pneumoniae ATCC 11296 up to 140 uM measured after overnight incubation; format: functional, organism-based; conditions: Klebsiella pneumoniae subsp. ozaenae; procedure, shortened: as §1
Escherichia coli [8] = experiment: Antibacterial activity against Escherichia coli ATCC 8739 up to 140 uM measured after overnight incubation; format: functional, organism-based; procedure, shortened: as §1
Bacillus cereus [9] = experiment: Antibacterial activity against Bacillus cereus ATCC 14579 up to 140 uM measured after overnight incubation; format: functional, organism-based; procedure, shortened: as §1
Enterococcus faecalis [10] = experiment: Antibacterial activity against Enterococcus faecalis ATCC 29212 up to 140 uM measured after overnight incubation; format: functional, organism-based; procedure, shortened: as §1

## CC1(C)S[C@@H]2[C@H](NC(=O)[C@H](N)c3ccccc3)C(=O)N2[C@H]1C(=O)O [AMPICILLIN]
Enterococcus faecalis [1]
  MIC: 4.59 µM (≈ 1.6 µg/mL)
Staphylococcus aureus
  MIC: 0.11 µM (≈ 0.0384 µg/mL)

## GENTAMICIN
Bacillus cereus [2]
  MIC: 17.2 µM
Pseudomonas aeruginosa [3]
  MIC: 10.5 µM

## O=C(N[C@H](CO)[C@H](O)c1ccc([N+](=O)[O-])cc1)C(Cl)Cl [CHLORAMPHENICOL]
Klebsiella pneumoniae [4]
  MIC: 3.17 µM (≈ 1.02 µg/mL)
Escherichia coli [5]
  MIC: 19.3 µM (≈ 6.24 µg/mL)

## CC[C@H](C)[C@H]1NC(=O)[C@H](CC(C)C)NC(=O)[C@@H](CC(C)C)NC(=O)[C@H](CC(C)C)NC(=O)[C@H](C(C)C)NC(=O)[C@@H](Cc2ccc(O)cc2)NC1=O
Pseudomonas aeruginosa [6]
  Activity: inactive
Klebsiella pneumoniae [7]
  Activity: inactive
Escherichia coli [8]
  Activity: inactive
Staphylococcus aureus
  MIC: 35 µM (≈ 25 µg/mL)
Bacillus cereus [9]
  Activity: inactive
Enterococcus faecalis [10]
  Activity: inactive

Source: ChEMBL document CHEMBL4130403, “Thermoactinoamide A, an Antibiotic Lipophilic Cyclopeptide from the Icelandic Thermophilic Bacterium Thermoactinomyces vulgaris” (2017)
